Measurements from ChEMBL document CHEMBL4765368, “Structure guided design and synthesis of furyl thiazolidinedione derivatives as inhibitors of GLUT 1 and GLUT 4, and evaluation of their anti-leukemic potential” (Eur J Med Chem, 2020).
The source made the active and inactive calls. No cut-off for these calls is given here.

Experiments:
[1] = target: T1, Solute carrier family 2, facilitated glucose transporter member 1 (Homo sapiens) (UniProt P11166); test: Inhibition of transport activity of human GLUT1 expressed in hexose transporter deficient VW4000fgy1 yeast cells assessed as reduction in transporter-mediated [14C]-hexose uptake into cells by measuring relative activity at 100 uM measured after 10 mins by scintillation counting method relative to control; assay type: cell-based; set-up: scale not given: the % may be the effect or the level left
T1 sequence (whole entry): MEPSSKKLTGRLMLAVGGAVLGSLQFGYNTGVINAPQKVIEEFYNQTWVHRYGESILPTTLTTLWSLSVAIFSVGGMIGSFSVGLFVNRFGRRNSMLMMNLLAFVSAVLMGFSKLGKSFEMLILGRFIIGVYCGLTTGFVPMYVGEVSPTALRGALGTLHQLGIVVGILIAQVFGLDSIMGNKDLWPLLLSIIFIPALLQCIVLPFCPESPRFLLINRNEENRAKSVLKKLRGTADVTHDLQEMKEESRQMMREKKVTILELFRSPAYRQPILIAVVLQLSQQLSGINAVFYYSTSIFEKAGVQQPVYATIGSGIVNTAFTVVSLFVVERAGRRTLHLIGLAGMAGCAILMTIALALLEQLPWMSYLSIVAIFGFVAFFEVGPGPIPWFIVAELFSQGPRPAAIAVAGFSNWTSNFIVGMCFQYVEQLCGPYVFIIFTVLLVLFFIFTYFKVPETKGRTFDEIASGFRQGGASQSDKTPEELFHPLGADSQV
Outline: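 The hxt0 yeast strain expressing one human GLUT was grown at 30 °C and resuspended in PBS pH 7.4 at OD600 ~10. Uptake was started with 14C-glucose at 5 mM final (GLUT1, GLUT4) or 14C-fructose at 10 mM final (GLUT5). It was quenched after 10 min with ice-cold 0.1 M KPi/0.1 M LiCl pH 5.5, filtered and counted by scintillation. Compound at 100 μM with 1% DMSO; DMSO control and phloretin 200 μM (GLUT1/4) or MSNBA 100 μM (GLUT5) as references. Triplicates.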

[2] = system: HS27; test: Cytotoxicity against human HS27 cells assessed as cell death at 100 uM measured after 48 hrs by Hoechst 33342/propidium iodide staining based imaging analysis relative to control; settings: hs27, 48 h
Outline: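 HS-27 fibroblasts in DMEM with 10% FBS and penicillin/streptomycin at 37 °C, 5% CO2, seeded at 3,000 cells/well. Treated 48 h with DMSO-dissolved compound (0.5–100 µM range) in quadruplicate. Hoechst 33342 and PI were added 2 h before imaging, and Hoechst/PI-colocalised nuclei were scored as dead. Controls were DMSO vehicle, H2O2 and untreated cells.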

[3] = Toxicity in SCID mouse assessed as death at 500 mg/kg, ip administered as single dose; assay type: organism-based; settings: in vivo
Outline: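 SCID mice aged 8–10 weeks were kept in individually ventilated cages on a 12 h light/dark cycle with autoclaved pellets and water ad libitum.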

[4] = system: CCRF-CEM; test: Induction of apoptosis in human CCRF-CEM cells assessed as activation of caspase 3 at 10 uM measured after 6 hrs by Western blot analysis; assay type: functional, cell-based
Outline: (§1)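 CEM cells were treated with 10 µM for 6 h. Untreated cells were the negative control and staurosporine the positive control. Cells were washed with cold PBS, lysed in Laemmli buffer with protease inhibitors, sonicated and quantified. Blots were blocked 45 min in PBS-Tween-5% milk, with primary antibody 3 h and secondary 1 h at room temperature.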

[5] = system: CCRF-CEM; test: Cell cycle arrest in human CCRF-CEM cells assessed as decrease in accumulation at S phase measured after 72 hrs by NIM-DAPI staining based flow cytometry; assay type: functional
Outline: (§2)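 An asynchronous CEM culture was seeded at 100,000 cells/well in 1 mL complete RPMI and exposed to 10, 25 or 50 μM for 72 h. Controls were untreated cells, DMSO and hydrogen peroxide. Cells were pelleted at 262 g, resuspended, and stained with NIM-DAPI, which permeabilizes and stains DNA in one step. About 100,000 events per sample were read by flow cytometry. Triplicates.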

[6] = target: T1, Solute carrier family 2, facilitated glucose transporter member 1 (Homo sapiens); test: Inhibition of GLUT1 in human CCRF-CEM cells assessed as decrease in mTOR phosphorylation at 10 uM measured after 6 hrs by Western blot analysis; assay type: cell-based; outline: as §1
[7] = system: CCRF-CEM; test: Antitumor activity against human CCRF-CEM cells xenografted in SCID mouse assessed as reduction in tumor growth at 50 mg/kg, ip administered daily for 5 days with 2 days interval for 18 days; assay type: functional, organism-based; settings: time 18.0 day
Outline: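 SCID mice aged 8-10 weeks, in individually ventilated cages on a 12 h light/dark cycle, autoclaved pellets and water ad libitum. 1×10^5 CEM cells were injected on the back to form palpable tumors, which were minced and regrafted. Compound given 50 mg/kg i.p. on days 1-5, 8-12 and 15-18. Saline vehicle group; doxorubicin 20 mg/kg i.p. reference group. n=6 per group. Tumor volume by caliper every two days as (width)² x length/2.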

[8] = system: CCRF-CEM; test: Induction of apoptosis in human CCRF-CEM cells assessed as early apoptotic cells at CC50 measured after 24 hrs by AnnexinV-FITC/propidium iodide staining based flow cytometry analysis relative to control; assay type: functional
Outline: (§3)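 CCRF-CEM cells in RPMI with 10% FBS were seeded in 24-well plates, incubated overnight, given fresh medium, then treated for 24 h. Cells were PBS-washed, spun at 500 g for 5 min at 4 °C, and resuspended in ice-cold binding buffer. They were stained with annexin V-FITC and PI for 15 min on ice in the dark, then read by flow cytometry. Untreated cells were the negative control; triplicates.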

[9] = target: T1, Solute carrier family 2, facilitated glucose transporter member 1 (Homo sapiens); test: Inhibition of GLUT1 in human CCRF-CEM cells assessed as upregulation of GRP78 expression at 10 uM measured after 6 hrs by Western blot analysis; assay type: cell-based; outline: as §1
[10] = system: CCRF-CEM; test: Induction of apoptosis in human CCRF-CEM cells assessed as late apoptotic cells at CC50 measured after 24 hrs by AnnexinV-FITC/propidium iodide staining based flow cytometry analysis relative to control; assay type: functional; outline: as §3
[11] = target: T1, Solute carrier family 2, facilitated glucose transporter member 1 (Homo sapiens); test: Inhibition of GLUT1 in human CCRF-CEM cells assessed as decrease in CDK2 phosphorylation at 10 uM measured after 6 hrs by Western blot analysis; assay type: cell-based; outline: as §1
[12] = Cytotoxicity against human WBC assessed as cell viability at higher concentration measured after 48 hrs by MTT assay relative to control; assay type: tissue-based
[13] = Toxicity in SCID mouse assessed as distress at 1000 mg/kg, ip administered as single dose; assay type: organism-based; settings: in vivo
[14] = system: CCRF-CEM; test: Cell cycle arrest in human CCRF-CEM cells assessed as decrease in accumulation at G0/G1 phase measured after 72 hrs by NIM-DAPI staining based flow cytometry; assay type: functional; outline: as §2
[15] = system: CCRF-CEM; test: Induction of apoptosis in human CCRF-CEM cells assessed as live cells at CC50 measured after 24 hrs by AnnexinV-FITC/propidium iodide staining based flow cytometry analysis (reference value: 92.15%); assay type: functional; outline: as §3
[16] = Selectivity index, ratio of IC50 for human WBC to CC50 for human CCRF-CEM cells
Outline: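 Donor blood was layered on HiSep and centrifuged at 400×g for 30 min; mononuclear cells were washed and RBC-lysed to give WBCs. WBCs were seeded overnight at 37 °C, 5% CO2, then exposed to 2.5–100 µM for 48 h. MTT was added for 4 h at 37 °C, formazan was dissolved in DMSO and A570 read. The CEM CC50 came from a 48 h Hoechst/PI imaging assay.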

| SMILES | Activity [1] | Activity [2] | Activity [3] | Activity [4] | Activity [5] | inhibition [6] | Activity [7] | Activity [8] | inhibition [9] | Activity [10] | inhibition [11] | Activity [12] | Activity [13] | Activity [14] | Activity [15] | Ratio IC50 [16] |
| --- | --- | --- | --- | --- | --- | --- | --- | --- | --- | --- | --- | --- | --- | --- | --- | --- |
| O=C(CN1C(=O)S/C(=C/c2ccco2)C1=O)Nc1ccc(Cl)c(Cl)c1 | 30% | 27.32% | – | – | – | – | – | – | – | – | – | – | – | – | – | – |
| O=C(CN1C(=O)S/C(=C/c2ccco2)C1=O)Nc1nc2ccccc2s1 | – | – | Non-Toxic | Active | Dose-dependent effect | Active | Active | 1.38% | Active | 55.87% | Active | > 62% | Toxic | Dose-dependent effect | 26.14% | 107 |
